In ChEMBL document CHEMBL1126822, “7 alpha-Methyl- and 11 beta-ethoxy-substitution of [125I]-16 alpha-iodoestradiol: effect on estrogen receptor-mediated target tissue uptake” (J Med Chem, 1993) one finds ID/g data, which are given here for two compounds.

Conditions in all cases: in vivo
For series [1], the system named is Rattus norvegicus. In words: Tissue uptake (brain) of [125I]- after administration of [125I]-labeled compound to immature female rats (n=3) in the absence of 60 microg coinjected estradiol after 0.5 hours. Type of series: ADME, organism-based. The method, boiled down:
(§1)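 Immature female Fischer rats, 24 days old, 55-60 g, unanesthetized in retention cages, given HPLC-purified 125I-labeled steroid (3 μCi, 111 kBq) via lateral tail vein in 200 μL of 9% ethanol-saline with 1% Tween-80. The blocking group was coinjected with 60 μg unlabeled estradiol and sampled at 1 h. Animals were killed under ether at 0.5-24 h. Tissues were KCl-washed, blotted, weighed and gamma-counted. Results are % ID/g, with variation as small-sample-corrected %CV.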

Series [2] concerns Rattus norvegicus. Kind of series: Tissue uptake (kidneys) of [125I]- after administration of [125I]-labeled compound to immature female rats (n=4) in the absence of 60 microg coinjected estradiol and 5 hours. Type of series: ADME, organism-based, Kidney. The method in brief: as §1
Series [3] deals with Rattus norvegicus. In words: Tissue uptake (brain) of [125I]- after administration of [125I]-labeled compound to immature female rats (n=3) in the presence of 60 microg coinjected estradiol after 1 hour. Type of series: ADME, organism-based. The method, boiled down: as §1
Series [4] relates to Rattus norvegicus. In words: Tissue uptake (blood) of [125I]- after administration of [125I]-labeled compound to immature female rats (n=3) in the absence of 60 microg coinjected estradiol after 24 hours. Format: ADME, organism-based. The method in brief: as §1
Series [5] deals with Rattus norvegicus. Kind of series: Tissue uptake (uterus) of [125I]- after administration of [125I]-labeled compound to immature female rats (n=3) in the absence of 60 microg coinjected estradiol after 0.5 hours. Format: ADME, organism-based. The method in brief:
(§2)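 Immature female Fischer rats, 24 days old, 55-60 g, unanesthetized in retention cages, got HPLC-purified n.c.a. 125I-labeled steroid (3 μCi, 111 kBq) by lateral tail vein. Dose was given in 200 μL saline with 9% ethanol and 1% Tween-80. Deep ether anesthesia, axillary artery cut; tissues KCl-washed, blotted, weighed, gamma-counted as % ID/g; variation as small-sample-corrected %CV.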

Series [6] deals with Rattus norvegicus. In words: Tissue uptake (brain) of [125I]- after administration of [125I]-labeled compound to immature female rats (n=3) in the absence of 60 microg coinjected estradiol after 24 hours. Type of series: ADME, organism-based. The method in brief: as §1
In series [7] the test system is Rattus norvegicus. Kind of series: Tissue uptake (kidneys) of [125I]- after administration of [125I]-labeled compound to immature female rats (n=4) in the absence of 60 microg coinjected estradiol after 5 hours. Format: ADME, organism-based, Kidney. The method in brief: as §1
The subject of series [8] is Rattus norvegicus. In words: Tissue uptake (uterus) of [125I]- after administration of [125I]-labeled compound to immature female rats (n=3) in the absence of 60 microg coinjected estradiol after 24 hours. Type of series: ADME, organism-based. The method in brief: as §2
In series [9] the test system is Rattus norvegicus. Kind of series: Tissue uptake (blood) of [125I]- after administration of [125I]-labeled compound to immature female rats (n=4) in the absence of 60 microg coinjected estradiol. (5 hours after injection) (% coefficient of variation). Type of series: ADME, organism-based. The method, boiled down: as §1
In series [10] the test system is Rattus norvegicus. Kind of series: Tissue uptake (plasma) of [125I]- after administration of [125I]-labeled compound to immature female rats (n=4) in the absence of 60 microg coinjected estradiol after 2 hours. Format: ADME, organism-based. The method in brief:
as §1

The subject of series [11] is Rattus norvegicus. In words: Tissue uptake (plasma) of [125I]- after administration of [125I]-labeled compound to immature female rats (n=5) in the absence of 60 microg coinjected estradiol after 1 hour. Type of series: ADME, organism-based. The method, boiled down:
as §2

On to `CCO[C@H]1C[C@]2(C)[C@@H](O)[C@H](I)C[C@H]2[C@@H]2CCc3cc(O)ccc3[C@H]21`, for which the ID/g in series [1] came to 0.68%; in series [2], 0.91%; in series [3], 0.42%; in series [4], 0.17%; in series [5] it was 7.85%; in series [6], 0.04%.
In the case of `C[C@@H]1Cc2cc(O)ccc2[C@H]2CC[C@]3(C)[C@@H](O)[C@H](I)C[C@H]3[C@H]12`, the ID/g in series [7] was 0.25%; in [8], 1.64%; in [9] it was 0.28%; in series [10], 0.49%; in series [11], 0.58%.
